System: MS2 coat protein
Experiment: apparent Kd, MS2 coat protein; higher = weaker binding; RNA-MaP array
Method in brief: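 With or without input ligand, designed RNAs transcribed on an Illumina sequencing chip from sequenced DNA templates were incubated at room temperature with fluorescently labeled MS2 coat protein at 1.5 nM to 3 μM. The buffer was Tris-HCl pH 7.5 with KCl, MgCl2, BSA, DTT, tRNA and Tween20, and incubation ran 0.8–1.5 h at the lowest and 10–20 min at the highest concentrations. Apparent Kd is reported as the median of fits to binding curves from individual clusters. Designs measured on fewer than 10 clusters are not included.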

[1] = designed as: ON switch for flavin mononucleotide, no ligand
[2] = ligand present: flavin mononucleotide, designed as: ON switch for flavin mononucleotide
[3] = designed as: OFF switch for flavin mononucleotide, no ligand
[4] = ligand present: flavin mononucleotide, designed as: OFF switch for flavin mononucleotide

Sequence	apparent Kd [1] [nM]	apparent Kd [2] [nM]	apparent Kd [3] [nM]	apparent Kd [4] [nM]	also measured
CCGGCAACGUAAGGAUAUGAUUCGCGUCUUGACAUGAGGAUCACCCAUGUAACUGUCGAAAUGGCUCAGAAGGUACCAGUGCCC	26.6	17.9	–	–	–
CCGGCGGAAGGAUAUUGCGAUGACCACAUGAGGAUCACCCAUGUCAACUUGAUCCGGGUACAAGAAGGUCCAGCGA	–	–	19.3	15.9	–
CCGUUCGCCGAGAAGGGACAGGACUUAAUAGCGUCAGGAUAUCGCGGACCGUGAUUCUAUGACAUGAGGAUCACCCAUGUGCUU	–	–	34.7	11.7	–
CCUCUCUUCCAGAAGGCUAUCCUAGCAUACGAUAGAGGAUAUGGACCACAAUACGGGUAGAGACACAUGAGGAUCACCCAUGUU	72.4	185	–	–	–
CCUGCAGGUCAGGAUAUCAUAUCUGGCUAACUAUGAGAAGGGACAACAUGAGGAUCACCCAUGUGGUGAUAACA	–	–	666	509	–
CCUUCCUAGUGAGGAUAUCGGCUUGGACUCGAGCGAGAAGGCACCUAAUCGAAGAACUUUUAUCCACAUGAGGAUCACCCAUGU	11.8	11.1	–	–	–
CGAAAUUCAGUAAGGAUAUUAGGAGGCUCUGCGGCUAAGAAGGUACAUGAGGAUCACCCAUGUGGCACCGCAUG	–	–	7.65	7.82	–
CGAAGACAUGAGGAUCACCCAUGUAAGGAUAUUCAAAGAGCGCACCUGAAUGCCCUAUGAAGAAGGUACCGGGC	–	–	69.9	52.1	–
CGAGGACAUGAGGAUCACCCAUGUGACCGUGCCAAAGGAUAUCACAGGAAAUAAUACAGUUGAGAAGGUUGAUCGG	47.1	17.6	–	–	–
CGAUCUGGCUAAGGAUAUCAAGUGCGCAUGGUUUGACAGCACAUGAGGAUCACCCAUGUAACGCAUGAGAAGGUAGGCACACAG	–	–	223	183	–
CGGAAACAUGAGGAUCACCCAUGUGUAGAAAAGACAGGAUAUGACAAGGGCUUGAAGUGCUCAGAAGGGUCUGGAC	15.4	11.2	–	–	–
CGGAAUUCAGGAUAUGGCAUAUCCUACAUGAGGAUCACCCAUGUAUGACCCGUGUGCCGGCCAGAAGGGAACGCUG	–	–	10.8	12	–
CGGCCACAUGAGGAUCACCCAUGUAGUUCGUCUAAAGGAUAUCCAGGUGGGUGACUCCAAGGAGAAGGUUAGGACG	54.7	39.3	–	–	–
CGGUGAUAUGAAGGAUAUGCACAUGAGGAUCACCCAUGUAACCACUAGAACAAAACGUAGUAACCGCAGAAGGUCAGCAGUAGU	23.6	14.5	–	–	–
CUACAUGAGGAUCACCCAUGUGCCUCUGGUCAGGGUCACUACGAGGAUAUAAUAGUUUAGACGAGUUAGAAGGCGUAUGAGUUA	–	–	111	77.4	–
CUCACCUCGUGGAAGGAUAUACACUUUAGCACAUGAGGAUCACCCAUGUCCGCCGCAAAUCCUAGGUAGAAGGUCCGCAACAUUCG	23.5	18	–	–	–
CUCGAAUUAUCAGGAUAUCCACAAUUCGAAGAAGGAGAAGGGAUGGCAGGGCUAACAUGGAACAUGAGGAUCACCCAUGUGCAA	11.2	9.94	–	–	–
CUCGGAAACGGAGGAUAUAGCUGAAGAGGAUUACUAGAAGGCCGAGACAUGAGGAUCACCCAUGUUUUCUCAAGUCGCAGUUUA	–	–	7.93	9.48	–
CUCGGAACAAUCGAUACCAGUUCUCAUGGAUUGCAGCAGUACAUGAGGAUCACCCAUGUAAACCCUUGGCAGCGAAGAACAAGAC	–	–	–	–	apparent Kd (designed as: OFF switch for theophylline, no ligand): 32.7 nM; apparent Kd (ligand present: theophylline, designed as: OFF switch for theophylline): 55.3 nM
CUCGUGUGAGGAUAUUGAUCACAGGUCACGGUGCAGGAAUACAAGAAGGCACAUGAGGAUCACCCAUGUAACCG	–	–	15.7	45	–
CUGUACCGAAUAGGAUAUGAAAAGAAGGUAAAUUCAGAAGGAUUCAAUUAAUUUACAUGAGGAUCACCCAUGUCUAAGCAAACA	12.2	8.39	–	–	–

Sequence	apparent Kd [1] [nM]	apparent Kd [2] [nM]	apparent Kd [3] [nM]	apparent Kd [4] [nM]	also measured
CUUCCACGAGGAUAUCCGUUAACGGACAUGAGGAUCACCCAUGUUAUCCUCACGUCAGCAGGAGAAGGCGUCUCAU	–	–	22.5	33	–
CUUGUGUGAGGAUAUUAGACACAAUCCGACAGCGGGAUAGUUAAGAAGGCACAUGAGGAUCACCCAUGUUGAGU	–	–	44.2	81.2	–
CUUUGACGUGAGAAGGUGCAGGGAAUACACAAGCAAGGAUAUCAUGCACAUGAGGAUCACCCAUGUCCUGUAACGUUUGGUGAC	–	–	437	302	–
GAACAACAUGAGGAUCACCCAUGUCAGGAUACCAGUCGAAAGUCAGACCCUUGGCAGCCUAUCACUCAGCAAAUAGAUAGUACAA	–	–	–	–	apparent Kd (designed as: ON switch for theophylline, no ligand): 15.2 nM; apparent Kd (ligand present: theophylline, designed as: ON switch for theophylline): 13.7 nM
GAACUUCGAGUCAGGAUAUGUACAUCAAAACCAAAACAGAAGGGACAUGAGGAUCACCCAUGUGAGCUAGGAUU	–	–	14.3	14.4	–
GAAUAAAAUAUAAUAAGAAAACAUGAGGAUCACCCAUGUACAAGAAGGGAGAAACUUAACAUAACUCAGGAUAUUGUUAUAUCA	28.9	22.2	–	–	–
GACCUGUUAGGAUAUCGAAGGAGUCAAUACCAAGUGAGACACGAGAAGGAACAUGAGGAUCACCCAUGUGAACC	–	–	11.4	15.7	–
GACGGACAUGAGGAUCACCCAUGUUCUGGCAGCGUAGGAUAUGAAGGGAUGAUUGUACGUUCAGAAGGACGACCUG	10.3	7.53	–	–	–
GACGUGGUGAAGAAGGGCUGACGUAACCGGUGAGCAGGAUAUUCGACUCAUUAAUACAUGAGGAUCACCCAUGUUCGGUAGCGC	–	–	24.8	68	–
GAGCCACAUGAGGAUCACCCAUGUCAGGAUAUCGCAAGCGGGAAUAAGCCAACGUCUACGAGAAGGGACUAAUG	–	–	9.79	10.3	–
GAGGCUCAUAUGUAGGAUAUUCAAGGAGCUACAUGAGGAUCACCCAUGUUCGGACGCCAAUUUUUGAAGAAGGACAAGACAGUGUU	54.6	16.2	–	–	–
GAUCGACAUGAGGAUCACCCAUGUGAGGAUAUACCGCGGACUCCGUCUGCAUGUUAGGGUAGAAGGCACCGAGC	–	–	14.1	13.1	–
GAUCGUUGGGUAAGGAUAUAAGUUUAUUGCUUGGGUUAGAAGGUACAUGAGGAUCACCCAUGUAGGUGAGUCAC	–	–	76.2	61.8	–
GAUGAGUUUAAGGAUAUGGUGCGUUGCUUCUUACCAGAAGGUAAAACAUGAGGAUCACCCAUGUGACGGGUGCC	–	–	177	103	–
GAUUCACAUGAGGAUCACCCAUGUCAGGAUAUGACUUGAGCUGUCUCCGAUCGAGCCAUCAGAAGGGACUGGAA	–	–	30	27.8	–
GAUUCGCAGUCGGCCGCCACUAACAUGAGCUGCUAGUUAUUAUCACAUGAGGAUCACCCAUGUCUUAGGACCGGGACAACCUGUU	–	–	–	–	apparent Kd (designed as: ON switch for tryptophan, no ligand): 77.7 nM; apparent Kd (ligand present: tryptophan, designed as: ON switch for tryptophan): 71 nM
GCAAGGGUGCGAGGAUAUAUUAGAGUCUCUGGAAUAGAAGGCGCAAACAGUGUACAUGAGGAUCACCCAUGUGUAUAUACUGCU	–	–	11	10.2	–
GCACACAUGAGUUAGGAUAUAUGUUGUGAGACAUGAGGAUCACCCAUGUGUGCAUUGCUUAUAAUAUAGAAGGAACCCAGGUCGGC	25.5	17.1	–	–	–
GCACCGCGAGGAUAUACUCUGGCUAUAAUACCAUAUGACAAACAUGAGGAUCACCCAUGUAGAAGGCGCGAUGU	–	–	10.4	14.2	–
GCAGAUACCAUGAGUCGACAUGAGGAUCACCCAUGUACUCCCAGAAGGAUGUACUUUGUUCAAGCAUAGGAUAUGGGCCGAACC	114	56	–	–	–
GCAUAUGCAUACAUGAGGAUCACCCAUGUGGAACUAAGGGCGAAGGAUAUGUGUUAAACUACGAGACAGAAGGUCGUGAGUAGA	19.9	15.2	–	–	–

— the EternaBench riboswitch data
